Bioassay records as filed in PubChem BioAssay.
CYP2C9 inhib = inhibitors of human CYP2C9; P11712; CYP2C9 Supersomes, luciferin-H conversion, luminescence; inhibition, % at 5 µM; 96,000 tested, 20% active; AID 777;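 active = blocking of liver enzyme CYP2C9 beyond about 50% at 5 µM, limit read from the data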
Target sequence (P11712 whole entry, looked up): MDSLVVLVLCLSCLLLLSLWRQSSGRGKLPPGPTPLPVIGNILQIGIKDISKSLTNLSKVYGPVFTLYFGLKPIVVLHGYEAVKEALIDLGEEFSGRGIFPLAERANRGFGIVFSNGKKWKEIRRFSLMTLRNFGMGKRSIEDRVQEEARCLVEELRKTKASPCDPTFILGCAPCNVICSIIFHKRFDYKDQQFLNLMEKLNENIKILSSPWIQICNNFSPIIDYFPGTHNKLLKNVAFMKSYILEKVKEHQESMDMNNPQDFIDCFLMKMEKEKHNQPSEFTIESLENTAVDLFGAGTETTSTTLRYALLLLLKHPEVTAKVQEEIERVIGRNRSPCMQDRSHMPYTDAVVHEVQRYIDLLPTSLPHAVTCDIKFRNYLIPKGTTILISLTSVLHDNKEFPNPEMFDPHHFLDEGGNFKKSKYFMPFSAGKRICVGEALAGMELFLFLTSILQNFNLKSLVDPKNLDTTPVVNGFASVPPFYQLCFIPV
Ecoli tolC = growth inhibitors of E. coli BW25113 tolC mutant; growth inhibition, % at 10 µM (by protocol); 65,000 tested, 2.2% active; OD615;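 active = growth inhibition at or above a cutoff equal to the mean over every tested compound plus 3 SD, cut at about 60% in these data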;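 note: growth measured after 20 h incubation at 37 °C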
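System: E. coli ΔtolC::kan strain BW25113; Buffer or medium: LB broth supplemented with 50 µg/mL kanamycin; Compound: 10 µM final, single dose; Incubation: bacterial growth with compound for 20 h at 37 °C; Signal: A615 absorbance measurement; Evaluation: growth inhibition in percent.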
CYP2C9 activ = increases human cytochrome P450 2C9 activity; recombinant CYP2C9, luciferin-H conversion, luminescence; active compounds read high; factor 1 = untreated enzyme, 0 = blocked; activation factor at 5 µM; 96,000 tested, 1.4% active; AID 1024;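 active = activation factor of 2 or more for CYP2C9 at a 5 µM dose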;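 note: 0 = sulfaphenazole-blocked wells and 1 = vehicle-only wells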
E coli WT exp = blocks growth of wild type E. coli BW25113. OD600 absorbance. growth inhibition, % at 100 µM. 98,000 tested, 0.15% active. AID 710;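 active = growth inhibition above about 50% at one test dose, limit read from the data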;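 note: growth measured after 20 h incubation at 37 °C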
CYP2C19 inhib = inhibitors of human CYP2C19 | P33261 | CYP2C19 Supersomes, luciferin-H EGE luminescence, 30 min | inhibition, % at 5 µM | 96,000 tested, 21% active | AID 778;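 active = CYP2C19 inhibition above a set limit at 5 µM in the primary screen, cut at about 50% in these data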;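 note: plate controls were negative control wells for no effect and 2.5 mM tranylcypromine positive control for full effect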
CYP2C19 act = activators of human cytochrome P450 2C19 | 96,000 tested, under 10 active | P33261 | recombinant CYP2C19, luciferin-H EGE luminescence; active compounds read high; 0 = fully inhibited enzyme, 1 = untreated enzyme | activation factor at 5 µM;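 active = activation factor of at least 2 at 5 µM in the primary screen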;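 note: 0 = wells with 2.5 mM tranylcypromine and 1 = vehicle-only wells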
Numbers without * were called inactive; / = no result given; ! = not active in a repeat. Shown are actives, neighbours in structure and some others; about 29% of the full set was active somewhere.

SMILES	CYP2C9 inhib	Ecoli tolC	CYP2C9 activ	E coli WT exp	CYP2C19 inhib	CYP2C19 act
COc1ccc(OC)c(NC(=O)CS(=O)(=O)c2ccccc2)c1	-325.3	5.6	4.3*	9.0	69.4*	0.3
CO/N=C(/CS(=O)(=O)c1ccc(C)cc1)c1ccc(OC)cc1	16.7	/	0.8	8.0	99.1*	0
Cc1[nH]c2ccccc2c1C(=O)CSc1nc2cc(S(=O)(=O)N3CCCCC3)ccc2o1	89.9*	19.5	0.1	-15.0	60.2*	0.4
Cc1cccc2cc(CN(CC3CCCO3)C(=O)NC3CCCCC3)c(=O)[nH]c12 (stereo unspecified)	16.7	19.9	0.8	9.0	7.5	0.9
N/C(Cc1ccc(Cl)cc1)=N\OC(=O)c1cccc2ccccc12	-103.3	/	2*	8.0	12.1	0.9
COc1ccc(C(=O)CSc2nnc(CNc3nc(-c4ccccc4)cs3)n2C)cc1	61.5*	1.4	0.4	-6.0	63.8*	0.4
CCOC(=O)C(=CNc1cc(C)nn1-c1ccc(Cl)cc1)C(=O)OCC	77.2*	/	0.2	-10.0	71.2*	0.3
COc1ccc(S(=O)(=O)N2CCSC2c2ccc(N)cc2)cc1 (stereo unspecified)	36.3	6.3	0.6	4.0	97.0*	0
COc1cccc(N=Cc2c(O)n(-c3cccc(C)n3)c(=O)c3ccccc23)c1	53.0*	/	0.5	-19.0	66.3*	0.3
CCOc1ccc(-c2nnc3sc(-c4c(OC)cccc4OC)nn23)cc1	/	7.4	/	/	/	/
CCOC(=O)C(Cc1cc(C(C)=O)ccc1OCC)C(=O)OCC	-12.5	10.5	1.1	1.0	28.6	0.7
COc1cccc(CN2C(=O)N(C(C)C)C(N(O)C(=O)NC(C)C)C2(C)C)c1OC (stereo unspecified)	10.8	/	0.9	2.0	-1.0	1
COc1ccc(C(=O)Oc2ccc(/C=N/O)cc2)cc1	-10.8	11.1	1.1	-3.0	5.1	0.9
Cc1cc(C)cc(Oc2ccccc2/C=N\O)c1	-158.7	/	2.6*	2.0	25.2	0.7
S=c1[nH]nc(C2CCCCC2)n1/N=C/c1ccc(Br)s1	5.5	/	0.9	-8.0	37.2	0.6
CCCCCn1c(SCc2cccc(C)c2)nc2c1c(=O)[nH]c(=O)n2C	/	41.4	/	/	/	/
COc1ccc(CC(=O)Nc2ccc(S(=O)(=O)Nc3ncccn3)cc2)cc1	-10.5	/	1.1	5.0	0.2	1
CCn1ccc2cc(OC)ccc2c1=S	-5.7	/	1.1	-1.0	15.6	0.8
CCc1nc(N2CCN(C(=O)c3ccco3)CC2)c2oc3ccccc3c2n1	91.8*	39.0	0.1	3.0	94.7*	0.1
CCOc1cccc2sc(NC(=O)CC)nc12	74.9*	/	0.3	5.0	18.1	0.8
O=C(Cn1cc[n+](CC(=O)c2ccccc2)c1)c1ccccc1	6.6	/	0.9	3.0	-3.3	1
CCC(C)N(NC(C)=O)c1nc(Cl)nc(NC(C)(C)C)n1 (stereo unspecified)	19.9	/	0.8	-2.0	7.3	0.9
CN(C)Cc1nc2c([nH]1)c(=O)n(C)c(=O)n2C	6.3	-21.6	0.9	-9.0	51.4*	0.5
COc1ccc(N2CCN(CCNC(=O)Nc3ccc(Cl)cc3)CC2)cc1	46.6	/	0.5	6.0	9.7	0.9
O=c1c2ccccc2ncn1CCCOc1ccccc1[N+](=O)[O-]	42.4	/	0.6	-5.0	52.3*	0.5
SMILES	CYP2C9 inhib	Ecoli tolC	CYP2C9 activ	E coli WT exp	CYP2C19 inhib	CYP2C19 act
O=C(NCc1ccc2c(c1)OCO2)c1ccc(N2C(=O)C3CCCCC3C2=O)cc1 (stereo unspecified)	24.0	/	0.8	2.0	15.3	0.8
CC1(C)CC(=O)CC(C)(C)N1OC(=O)c1ccncc1	51.7*	-6.8	0.5	-4.0	66.7*	0.3
O=C(CCn1cccc1)NCCc1ccc(Cl)cc1	23.7	1.6	0.8	19.0	58.9*	0.4
CC(=O)c1cccc(NC(=O)C2CC(=O)N(Cc3ccccc3)C2)c1 (stereo unspecified)	25.4	/	0.7	-3.0	33.8	0.7
Cc1ccc(N2C(N)=NC(N)=NC23CCCC3)c(C)c1	4.6	-10.4	1	2.0	-19.2	1.2
c1ccc(-c2nnc3sc(CN4CCc5ccccc54)cn23)cc1	/	11.7	/	4.0	/	/
O=C(O)C1C2C=CC3(CN(C/C=C/c4ccccc4)C(=O)C13)O2 (stereo unspecified)	5.9	-12.8	0.9	-1.0	-2.7	1
CC(C)(C)c1ccc(Cn2ccc(-c3ccc4c(c3)OCO4)n2)cc1	15.8	/	0.8	5.0	9.3	0.9
O=C(Cc1ccccc1)N1CCc2ccccc21	26.0	/	0.7	-3.0	82.4*	0.2
COc1cc(NC(=O)C2CCCN(S(=O)(=O)c3cnc[nH]3)C2)cc(OC)c1 (stereo unspecified)	88.4*	-4.2	0.1	0.0	44.5	0.6
Cc1cc(C)c(C(=O)CSc2n[nH]c(=O)n2C2CC2)cc1C	76.9*	11.6	0.2	4.0	52.0*	0.5
Cc1ccc(OCn2c(=O)sc3ccccc32)cc1	37.9	57.7	0.6	6.0	56.5*	0.4
COc1ccc(-c2noc(C(C)n3nc(C)c([N+](=O)[O-])c3C)n2)cc1OC (stereo unspecified)	59.0*	/	0.4	-1.0	24.7	0.8
Cc1noc(C)c1C(=O)N1CCc2ccccc2C1	3.3	-7.2	1	-9.0	49.5	0.5
COc1cc(OC)cc(-n2nnnc2SCC(=O)NC2CCCC2)c1	-206.2	/	3.1*	2.0	13.8	0.9
CCOC(=O)c1c(CN2CCCCC2)n(C)c2cc(Br)c(O)cc12	25.1	/	0.7	-1.0	71.0*	0.3
O=C(CSCc1ccc(Cl)cc1)Nc1ccccc1C(=O)N1CCOCC1	20.6	/	0.8	1.0	14.5	0.9
COc1ccc2c(c1)CCc1c(C(=O)NCCN3CCOCC3)noc1-2	1.7	1.4	1	-13.0	4.0	1
COc1ccc2c(c1)cc(C)c1nnc(SCC(=O)N3CCN(C(=O)c4ccco4)CC3)n12	-1.0	-3.8	1	/	-3.7	1
Cc1cc(C(=O)OCC(=O)c2c(N)n(C)c(=O)n(C)c2=O)c(C)n1-c1ccccc1	36.4	-4.3	0.6	-5.0	14.4	0.9
Cc1ccc2cccc(OCC(=O)NCc3ccco3)c2n1	-22.1	-6.5	1.2	5.0	48.1	0.5
CCn1c(SCC(=O)Nc2ccc3c(c2)OCO3)nc2c1c(=O)n(C)c(=O)n2C	36.8	7.7	0.6	-4.0	15.1	0.8
CC(C)(C)C(=O)CN1CCN(C2c3ccccc3-c3ccccc32)CC1	9.1	/	0.9	-3.0	40.2	0.6
CC1CCCN(C(=O)c2cc(F)c(F)cc2Cl)C1 (stereo unspecified)	-12.3	-10.6	1.1	7.0	1.9	1
C=CCn1c(CCCNC(=O)CCC)nc2ccccc21	/	-21.9	/	/	/	/
O=C(CCCOc1ccccc1)N1CCc2ccccc2C1	49.6	22.5	0.5	-5.0	82.7*	0.2
CC1(C)CN=C(N2CCN(C3=NCC(C)(C)S3)CC2)S1	3.6	-6.9	1	/	9.1	0.9
